Measurements: ChEMBL document CHEMBL4699439, “Design and development of novel N-(pyrimidin-2-yl)-1,3,4-oxadiazole hybrids to treat cognitive dysfunctions” (Bioorg Med Chem, 2019)
Calls of active or inactive are those of the source. No cut-off for these calls is given here.

Columns and labels:
Cholinesterase [1] = molecular target: Cholinesterase (Homo sapiens, UniProt P06276); assay: Inhibition of human serum BChE using butyrylthiocholine iodide as substrate preincubated for 10 mins followed by substrate addition and measured for 10 mins by DTNB reagent based Ellman's method; type: cell-free
Chain of Cholinesterase (Homo sapiens, UniProt P06276) (P06276 whole entry): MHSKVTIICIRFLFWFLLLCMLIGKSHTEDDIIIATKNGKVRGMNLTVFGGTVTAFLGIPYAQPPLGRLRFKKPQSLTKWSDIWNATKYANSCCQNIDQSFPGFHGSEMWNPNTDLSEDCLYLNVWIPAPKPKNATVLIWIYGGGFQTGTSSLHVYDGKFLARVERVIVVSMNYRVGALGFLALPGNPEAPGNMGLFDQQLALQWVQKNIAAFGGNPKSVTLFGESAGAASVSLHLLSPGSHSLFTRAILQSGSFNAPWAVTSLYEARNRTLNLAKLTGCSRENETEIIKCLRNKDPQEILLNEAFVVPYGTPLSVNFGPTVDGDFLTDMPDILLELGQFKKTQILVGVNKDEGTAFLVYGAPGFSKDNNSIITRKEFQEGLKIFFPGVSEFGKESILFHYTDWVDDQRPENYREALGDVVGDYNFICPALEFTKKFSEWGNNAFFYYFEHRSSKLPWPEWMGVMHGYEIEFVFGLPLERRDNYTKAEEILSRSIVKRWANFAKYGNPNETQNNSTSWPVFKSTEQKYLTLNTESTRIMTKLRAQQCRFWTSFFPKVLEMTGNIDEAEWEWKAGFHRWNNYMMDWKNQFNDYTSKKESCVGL
Method in brief: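 Enzyme is BChE from human serum, 0.02 units/ml in 0.1% gelatin pH 7.4, preincubated with compound 10 min at 37 °C. Then 0.1 M phosphate containing 340 µM DTNB and 550 µM BTCI added. A412 followed 10 min at 37 °C. DMSO ≤1%. IC50 from nonlinear log-inhibitor fit, n=3.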

[2] = Antioxidant activity assessed as DPPH radical scavenging activity at 20 uM after 30 mins under dark condition by DPPH assay relative to control; type: functional
Method in brief: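 Test compound at 20 µM (solution strength) mixed with 0.5 mM DPPH solution and kept in the dark for 30 min. Absorbance read at 517 nm. % inhibition = (A0−At)/A0 × 100. Ascorbic acid used as standard. Run in triplicate.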

Acetylcholinesterase [3] = molecular target: T1, Acetylcholinesterase (Homo sapiens, UniProt P22303); assay: Inhibition of human erythrocyte AChE using acetylthiocholine iodide as substrate preincubated for 10 mins followed by substrate addition and measured for 10 mins by DTNB reagent based Ellman's method; type: tissue-based
T1 sequence (P22303 whole entry): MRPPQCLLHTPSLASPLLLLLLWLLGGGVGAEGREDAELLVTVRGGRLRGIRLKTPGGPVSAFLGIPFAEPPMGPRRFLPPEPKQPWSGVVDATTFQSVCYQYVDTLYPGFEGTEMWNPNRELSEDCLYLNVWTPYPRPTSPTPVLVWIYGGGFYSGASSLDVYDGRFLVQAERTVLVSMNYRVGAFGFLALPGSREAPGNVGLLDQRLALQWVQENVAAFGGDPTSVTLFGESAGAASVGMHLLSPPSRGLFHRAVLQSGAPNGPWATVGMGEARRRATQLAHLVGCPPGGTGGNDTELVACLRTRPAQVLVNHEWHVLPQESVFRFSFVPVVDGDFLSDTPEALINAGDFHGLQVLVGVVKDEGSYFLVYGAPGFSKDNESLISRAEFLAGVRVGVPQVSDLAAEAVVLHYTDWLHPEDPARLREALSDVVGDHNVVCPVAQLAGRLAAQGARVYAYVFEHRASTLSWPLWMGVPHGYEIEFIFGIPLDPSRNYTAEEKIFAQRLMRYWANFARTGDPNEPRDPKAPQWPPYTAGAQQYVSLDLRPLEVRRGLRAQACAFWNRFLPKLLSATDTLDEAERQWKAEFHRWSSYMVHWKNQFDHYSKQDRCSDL

Cholinesterase [4] = molecular target: Cholinesterase (Equus caballus, UniProt P81908); assay: Inhibition of equine serum BChE using butyrylthiocholine iodide as substrate incubated for 30 mins followed by substrate addition and measured for 20 mins by Ellman's method
Chain of Cholinesterase (Equus caballus, UniProt P81908) (P81908 whole entry): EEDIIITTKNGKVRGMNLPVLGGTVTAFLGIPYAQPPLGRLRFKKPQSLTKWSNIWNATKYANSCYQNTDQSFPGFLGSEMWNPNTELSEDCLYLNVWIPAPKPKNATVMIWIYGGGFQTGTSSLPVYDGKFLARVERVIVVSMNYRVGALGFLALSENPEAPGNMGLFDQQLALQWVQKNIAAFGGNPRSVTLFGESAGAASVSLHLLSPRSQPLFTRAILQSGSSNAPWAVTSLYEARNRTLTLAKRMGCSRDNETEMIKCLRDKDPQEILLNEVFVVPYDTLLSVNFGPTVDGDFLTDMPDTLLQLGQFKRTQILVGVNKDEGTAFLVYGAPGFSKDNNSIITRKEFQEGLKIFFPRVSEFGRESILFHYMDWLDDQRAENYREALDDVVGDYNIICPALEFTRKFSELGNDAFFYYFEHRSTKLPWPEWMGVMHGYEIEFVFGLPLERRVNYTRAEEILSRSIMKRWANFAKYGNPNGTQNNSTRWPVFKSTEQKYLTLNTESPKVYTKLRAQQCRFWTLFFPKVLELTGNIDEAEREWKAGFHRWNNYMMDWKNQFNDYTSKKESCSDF

Acetylcholinesterase [5] = molecular target: Acetylcholinesterase (Electrophorus electricus, UniProt O42275); assay: Inhibition of recombinant Electric eel AChE incubated for 15 mins by amplex red reagent based fluorescence assay
Chain of Acetylcholinesterase (Electrophorus electricus, UniProt O42275) (O42275 whole entry): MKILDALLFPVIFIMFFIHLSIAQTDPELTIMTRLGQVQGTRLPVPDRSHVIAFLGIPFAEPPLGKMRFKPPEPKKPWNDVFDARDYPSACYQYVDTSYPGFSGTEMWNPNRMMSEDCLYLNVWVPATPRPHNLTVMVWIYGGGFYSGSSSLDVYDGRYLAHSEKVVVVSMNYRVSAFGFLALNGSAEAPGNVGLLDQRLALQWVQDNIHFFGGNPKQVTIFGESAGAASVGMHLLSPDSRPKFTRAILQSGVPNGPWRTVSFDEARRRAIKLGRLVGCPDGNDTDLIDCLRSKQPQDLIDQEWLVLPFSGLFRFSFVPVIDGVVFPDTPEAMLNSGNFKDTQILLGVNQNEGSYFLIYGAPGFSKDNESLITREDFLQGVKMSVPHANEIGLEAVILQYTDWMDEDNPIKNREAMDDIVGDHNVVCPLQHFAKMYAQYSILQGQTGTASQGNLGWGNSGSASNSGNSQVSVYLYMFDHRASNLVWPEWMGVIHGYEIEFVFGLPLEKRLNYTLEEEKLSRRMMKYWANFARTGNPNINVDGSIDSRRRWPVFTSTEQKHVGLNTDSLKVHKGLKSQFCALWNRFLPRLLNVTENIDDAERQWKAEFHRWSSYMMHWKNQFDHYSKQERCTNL

[6] = Effective permeability of compound in PBS buffer at pH 7.4 at 25 ug/ml incubated for 20 hrs by PAMPA-BBB assay
SH-SY5Y = assay: Neuroprotection against amyloid beta (25 to 35)-induced toxicity in human SH-SY5Y cells assessed as cell viability at 10 uM preincubated for 2 hrs followed by incubation with amyloid beta (25 to 35) for 24 hrs relative to control; type: functional; conditions: time 26 hrs, read-out: Activity
Acetylcholinesterase [7] = molecular target: T1, Acetylcholinesterase; assay: Inhibition of human AChE-induced amyloid beta(1 to 42) aggregation at Abeta:compound concentration ratio of 1:2 incubated for 48 hrs by thioflavin-T fluorescence method
Method in brief: (§1)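 Aβ1-42 (10 µM) incubated with hAChE ([…]) with or without compound (5, 10 and 20 µM) at 37 °C for 48 h, DMSO below 1%. ThT then added at 5 µM. Fluorescence read at ex 485/em 528 nm. % inhibition taken from intensities with vs without inhibitor. Run in triplicate.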

Mus musculus [8] = assay: Ex vivo inhibition of Swiss mouse brain AChE using ACTI as substrate at 10 mg/kg, po administered once daily for 7 days and administered with scopolamine at 30 mins after compound challenge on 7th day and measured on day 7 by Ellman's method; type: functional, organism-based; conditions: time 7.0 day
Method in brief: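 Male Swiss albino mice dosed p.o. daily for 7 days in 0.3% CMC. Scopolamine 0.5 mg/kg i.p. given 30 min after the day-7 dose. Brain homogenate supernatant incubated with 0.1 M phosphate pH 7.4 and DTNB for 10 min at 37 °C. ATCI then added from a 7.5 mM stock. A412 followed for 10 min. Expressed as ACh hydrolysed/min/mg protein (Lowry).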

[9] = Acute toxicity in Swiss albino mouse assessed as salivation at 500 mg/kg, po measured for 14 days; type: organism-based; conditions: in vivo, 336 h, time 14 day
Method in brief: (§2)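 Adult male Swiss albino mice, 25-30 g, dosed orally following OECD 423 at various doses up to 500 mg/kg. Watched at 30 min, 2 h, 4 h and 24 h for autonomic and behavioural changes. Followed for 14 days for tremors, convulsions, salivation, diarrhea, lethargy, sleep and coma.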

Mus musculus [10] = assay: (§3) Antioxidant activity in scopolamine-induced memory impairment Swiss albino mouse model assessed as reduction in scopolamine-induced oxidative stress by measuring increase in SOD level at 10 mg/kg, po administered once daily for 7 days and administered with scopolamine at 30 mins after compound challenge on 7th day; type: functional, organism-based; conditions: time 7.0 day
Method in brief: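 Same mouse dosing and brain supernatant preparation as the oxidative-stress assays. For SOD, supernatant mixed with reagent containing 0.1 mM EDTA, 24 µM NBT and 50 mM Na2CO3, plus hydroxylamine hydrochloride. Assay at pH 10.2, absorbance read at 560 nm.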

in vitro = conditions: human, SH-SY5Y cells
[11] = Acute toxicity in Swiss albino mouse assessed as convulsion at 500 mg/kg, po measured for 14 days; type: organism-based; conditions: in vivo, 336 h, time 14 day; method in brief: as §2
Acetylcholinesterase [12] = molecular target: T1, Acetylcholinesterase; assay: Inhibition of human AChE-induced amyloid beta(1 to 42) aggregation incubated for 48 hrs by thioflavin-T fluorescence method; conditions: dose microM 5-20, time 48.0 hrs; method in brief: as §1
[13] = Acute toxicity in Swiss albino mouse assessed as mortality at 500 mg/kg, po observed for 24 hrs; type: organism-based; conditions: in vivo; method in brief: as §2
[14] = Acute toxicity in Swiss albino mouse assessed as diarrhea at 500 mg/kg, po measured for 14 days; type: organism-based; conditions: in vivo, 336 h, time 14 day; method in brief: as §2
[15] = Acute toxicity in Swiss albino mouse assessed as feeding behavior at 500 mg/kg, po observed for 24 hrs; type: organism-based; conditions: in vivo; method in brief: as §2
[16] = Acute toxicity in Swiss albino mouse assessed as lacrimation at 500 mg/kg, po observed for 24 hrs; type: organism-based; conditions: in vivo; method in brief: as §2
[17] = Acute toxicity in Swiss albino mouse assessed as sleep at 500 mg/kg, po measured for 14 days; type: organism-based; conditions: in vivo, 336 h, time 14 day; method in brief: as §2
[18] = Acute toxicity in Swiss albino mouse assessed as tremor at 500 mg/kg, po measured for 14 days; type: organism-based; conditions: in vivo, 336 h, time 14 day; method in brief: as §2
Mus musculus [19] = assay: Antioxidant activity in scopolamine-induced memory impairment Swiss albino mouse model assessed as reduction in scopolamine-induced oxidative stress by measuring decrease in malondialdehyde level at 10 mg/kg, po administered once daily for 7 days and administered with scopolamine at 30 mins after compound challenge on 7th day by TBARS assay; type: functional, organism-based; conditions: time 7.0 day
Method in brief: (§4)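 Male Swiss albino mice, six per group. Compound suspended in 0.3% w/v CMC, given p.o. once daily for 7 days. Scopolamine HBr 0.5 mg/kg i.p., in water, given 30 min after dosing on day 7. After behavioural tests, whole brain homogenised in 10 mM PBS pH 7.4 and supernatant used. Protein by Lowry method. For MDA (TBARS), supernatant incubated 2 h at 37 °C, TCA-precipitated, heated with 0.67% thiobarbituric acid at 50 °C for 10 min, A532, expressed as moles MDA/mg protein. For nonprotein thiol (Sedlak–Lindsay), TCA supernatant in Tris-EDTA pH 8.9 reacted with DTNB, A412 within 5 min, expressed as µM/mg protein.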

Mus musculus [20] = assay: (§5) Reversal of scopolamine-induced memory cognitive memory impairment in po dosed Swiss albino mouse assessed as increase in spontaneous alteration rate administered once daily for 7 days and administered with scopolamine at 30 mins after compound challenge on 7th day and measured for 5 mins on day 7 by Y-maze test; type: functional, organism-based; conditions: dose mg/kg 2.5-10, time 7.0 day
Method in brief: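 Male Swiss albino mice, six per group. Compound given p.o. in 0.3% CMC daily for 7 days, at 2.5, 5 or 10 mg/kg. Scopolamine 0.5 mg/kg i.p. given 30 min after the day-7 dose. Each mouse placed in a three-arm Y-maze and arm entries and alternations recorded over 5 min. % alternation = alternations/(total entries−2) × 100.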

Acetylcholinesterase [21] = molecular target: T1, Acetylcholinesterase; assay: Non-competitive inhibition of human erythrocyte AChE using acetylthiocholine iodide as substrate at 0.15 to 0.6 uM preincubated for 10 mins followed by substrate addition and measured for 10 mins by Ellman's method based Line-weaver Burk plot analysis; type: tissue-based
Mus musculus [22] = assay: as §3, with “total non-protein thiol” for “SOD”; type: functional, organism-based; conditions: time 7.0 day; method in brief: as §4
Mus musculus [23] = assay: as §5, with “transfer latency time” for “spontaneous alteration rate”, “during retention trial” for “for 5 mins”, “passive avoidance” for “Y-maze”; type: functional, organism-based; conditions: dose mg/kg 2.5-10, time 7.0 day
Method in brief: (§6)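 Dosing as for the Y-maze: p.o. in CMC daily for 7 days, scopolamine 0.5 mg/kg i.p. on day 7, six mice per group. Apparatus is a two-compartment lit/dark box. Acquisition begins 5 min after scopolamine, with the mouse held in the lit side for 30 s. Latency to enter the dark side recorded as transfer latency time. No foot shock in the retention trial.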

Mus musculus [24] = assay: as §5, with “transfer latency time” for “spontaneous alteration rate”, “during acquisition trial” for “for 5 mins”, “passive avoidance” for “Y-maze”; type: functional, organism-based; conditions: dose mg/kg 2.5-10, time 7.0 day; method in brief: as §6

In the case of O=[N+]([O-])c1ccccc1-c1nnc(Nc2ncccn2)o1, the IC50 (Cholinesterase [1]) is reported as > 50.1 µM, the inhibition [2] is reported as 51.8% and the IC50 (Acetylcholinesterase [3]) is reported as 3.39 µM.

In the case of C#CCOc1ccc(-c2cc(-c3ccc(OCCN4CCOCC4)cc3)nc(N)n2)cc1, the IC50 (Cholinesterase [4]) is reported as 0.666 µM and the IC50 (Acetylcholinesterase [5]) is reported as 0.304 µM.

For Fc1ccc(-c2nnc(Nc3ncccn3)o2)cc1, the IC50 (Cholinesterase [1]) was > 50.1 µM, the inhibition [2] was 41.9% and the IC50 (Acetylcholinesterase [3]) was 2.4 µM.

With COc1cc2c(cc1OC)C(=O)C(CC1CCN(Cc3ccccc3)CC1)C2 (configuration not stated) the inhibition [2] was < 20%.

Molecule Brc1cccc(-c2nnc(Nc3ncccn3)o2)c1 has an IC50 (Cholinesterase [1]) of 20.4 µM, an inhibition [2] of 47.9% and an IC50 (Acetylcholinesterase [3]) of 3.31 µM.

With Oc1ccc(-c2nnc(Nc3ncccn3)o2)cc1 the IC50 (Cholinesterase [1]) was > 50.1 µM, the inhibition [2] was 63.4% and the IC50 (Acetylcholinesterase [3]) was 1.74 µM. For the same molecule, the Papp at 20 h, 25 ug/ml [6] was 3.23 ×10⁻⁶ cm/s.

Brc1ccc(CSc2nnc(CSc3nc4ccccc4s3)o2)cc1 gave a viability at 10 µM (SH-SY5Y) of 95.7%.

In the case of COc1ccc(-c2nnc(Nc3ncccn3)o2)cc1, the IC50 (Cholinesterase [1]) is reported as > 50.1 µM, the inhibition [2] is reported as 45.8% and the IC50 (Acetylcholinesterase [3]) is reported as 1.55 µM.

With O=[N+]([O-])c1ccc(-c2nnc(Nc3ncccn3)o2)cc1 the IC50 (Cholinesterase [1]) was > 50.1 µM, the inhibition [2] was < 20% and the IC50 (Acetylcholinesterase [3]) was > 5.01 µM.

Work on O=C1O[C@H]([C@@H](O)CO)C(O)=C1O yielded an inhibition [2] of 64.6%.

For Brc1ccc(-c2nnc(Nc3ncccn3)o2)cc1, the IC50 (Cholinesterase [1]) was 22.9 µM, the inhibition [2] was 47.8% and the IC50 (Acetylcholinesterase [3]) was 3.72 µM.

With Clc1ccccc1-c1nnc(Nc2ncccn2)o1 the IC50 (Cholinesterase [1]) was > 50.1 µM, the inhibition [2] was < 20% and the IC50 (Acetylcholinesterase [3]) was > 5.01 µM.

With COc1cc(-c2nnc(Nc3ncccn3)o2)cc(OC)c1OC the IC50 (Cholinesterase [1]) was > 50.1 µM, the inhibition [2] was 57.7% and the IC50 (Acetylcholinesterase [3]) was 1.23 µM. It also gave a Papp at 20 h, 25 ug/ml [6] of 4.21 ×10⁻⁶ cm/s.

With c1ccc(-c2nnc(Nc3ncccn3)o2)cc1 the IC50 (Cholinesterase [1]) was > 50.1 µM, the inhibition [2] was 51.4% and the IC50 (Acetylcholinesterase [3]) was 2.04 µM.

In the case of Oc1ccccc1-c1nnc(Nc2ncccn2)o1, the IC50 (Cholinesterase [1]) is reported as > 50.1 µM, the inhibition [2] is reported as 58.8% and the IC50 (Acetylcholinesterase [3]) is reported as > 5.01 µM.

In the case of Cc1ccc(-c2nnc(Nc3ncccn3)o2)cc1, the IC50 (Cholinesterase [1]) is reported as > 50.1 µM, the inhibition [2] is reported as < 20% and the IC50 (Acetylcholinesterase [3]) is reported as 1.62 µM.

With Clc1ccc(-c2nnc(Nc3ncccn3)o2)cc1 the IC50 (Cholinesterase [1]) was > 50.1 µM, the inhibition [2] was 46.2% and the IC50 (Acetylcholinesterase [3]) was 2.88 µM.

For c1cnc(Nc2nnc(-c3cccc4ccccc34)o2)nc1, the inhibition (Acetylcholinesterase [7]) was “Active”, the inhibition (Mus musculus [8]) was “Active” and the Activity [9] was “Non-Toxic”. The Activity (Mus musculus [10]) was “Active”, the IC50 at 24 h (in vitro) was 79.4 µM and the Activity [11] was “Non-Toxic”. For the same molecule, the IC50 (Cholinesterase [1]) was 12 µM, the inhibition (Acetylcholinesterase [12]) was “Dose-dependent effect” and the Activity [13] was “Non-Toxic”. For the same molecule, the Activity [14] was “Non-Toxic”, the Activity [15] was “Non-Toxic” and the Activity [16] was “Non-Toxic”. The Activity [17] was “Non-Toxic”, the inhibition [2] was 60% and the Activity [18] was “Non-Toxic”. For the same molecule, the Activity (Mus musculus [19]) was “Active”, the Activity (Mus musculus [20]) was “Dose-dependent effect” and the IC50 (Acetylcholinesterase [3]) was 0.302 µM. The Papp at 20 h, 25 ug/ml [6] was 5.82 ×10⁻⁶ cm/s, the Ki (Acetylcholinesterase [21]) was 0.17 µM and the Activity (Mus musculus [22]) was “Active”. For the same molecule, the Activity (Mus musculus [23]) was “Dose-dependent effect” and the Activity (Mus musculus [24]) was “Dose-dependent effect”.

With COc1ccc(-c2nnc(Nc3ncccn3)o2)cc1OC the IC50 (Cholinesterase [1]) was > 50.1 µM, the inhibition [2] was 49.5% and the IC50 (Acetylcholinesterase [3]) was 1.91 µM.
